Reference: article PMC2903386 (The Journal of Biological Chemistry, 2010)

Tests used:
MMP-2 = MMP-2 (Homo sapiens, UniProt P08253); assay: Cleavage by purified MMP-2; type: in vitro ADME; conditions: 5 μM Cy5-labeled peptide, 50 nM enzyme, 2 h, Tricine gel, UVP software
Method in brief: (§1)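 Commercial active purified enzymes were each used at 50 nM with 5 μM Cy5-labeled test peptide in the manufacturer's recommended buffer. The figure legend gives 2 h; the methods text gives 4 h. Samples were boiled 1 min in Tricine sample buffer, run on 10–20% Tricine gels and imaged (ex 628 ± 20 nm, em >700 nm). Percent cleaved versus uncleaved was quantitated from gel fluorescence.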

MMP-9 = MMP-9 (Homo sapiens, UniProt P14780); assay: Cleavage by purified MMP-9; type: in vitro ADME; conditions: 5 μM Cy5-labeled peptide, 50 nM enzyme, 2 h, Tricine gel, UVP software
Chain of MMP-9 (P14780 107-707 limits assumed): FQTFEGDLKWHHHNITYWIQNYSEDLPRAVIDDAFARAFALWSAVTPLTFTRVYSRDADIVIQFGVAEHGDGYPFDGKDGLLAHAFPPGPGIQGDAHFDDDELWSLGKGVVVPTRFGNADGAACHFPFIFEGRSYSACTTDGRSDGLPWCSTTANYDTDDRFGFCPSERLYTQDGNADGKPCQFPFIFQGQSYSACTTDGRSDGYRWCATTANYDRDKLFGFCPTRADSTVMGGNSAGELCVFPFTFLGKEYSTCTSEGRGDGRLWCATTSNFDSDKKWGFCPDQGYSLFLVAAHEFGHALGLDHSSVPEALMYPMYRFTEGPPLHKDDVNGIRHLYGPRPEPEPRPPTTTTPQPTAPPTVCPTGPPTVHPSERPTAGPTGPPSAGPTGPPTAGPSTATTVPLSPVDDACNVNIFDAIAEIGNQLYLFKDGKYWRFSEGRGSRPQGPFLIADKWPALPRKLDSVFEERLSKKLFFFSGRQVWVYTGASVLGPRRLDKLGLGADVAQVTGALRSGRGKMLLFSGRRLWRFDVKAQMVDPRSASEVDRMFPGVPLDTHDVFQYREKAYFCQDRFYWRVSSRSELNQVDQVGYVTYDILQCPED
Method in brief: as §1

MMP-14 = assay: Cleavage by purified MMP-14; type: in vitro ADME
Method in brief: as §1

kallikrein 5 = kallikrein 5 (Homo sapiens, UniProt Q9Y337); assay: Cleavage by purified kallikrein 5; type: in vitro ADME; conditions: 5 μM Cy5-labeled peptide, 50 nM enzyme, 2 h, Tricine gel, UVP software
Chain of kallikrein 5 (Q9Y337 67-293 limits assumed): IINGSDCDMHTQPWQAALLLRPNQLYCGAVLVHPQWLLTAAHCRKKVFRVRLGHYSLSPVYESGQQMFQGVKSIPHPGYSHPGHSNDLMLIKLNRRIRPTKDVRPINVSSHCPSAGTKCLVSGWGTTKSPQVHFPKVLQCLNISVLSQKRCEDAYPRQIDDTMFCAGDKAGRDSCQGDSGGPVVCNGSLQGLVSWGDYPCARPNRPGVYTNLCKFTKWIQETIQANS
Method in brief: as §1

thrombin = thrombin (Homo sapiens, UniProt P00734); assay: Cleavage by purified thrombin; type: in vitro ADME; conditions: 5 μM Cy5-labeled peptide, 50 nM enzyme, 2 h, Tricine gel, UVP software
Method in brief: as §1

[1] = biological target: urokinase plasminogen activator (Homo sapiens, UniProt P00749); assay: Cleavage by purified urokinase plasminogen activator; type: in vitro ADME
Method in brief: as §1

[2] = biological target: tissue plasminogen activator (Homo sapiens, UniProt P00750); assay: Cleavage by purified tissue plasminogen activator; type: in vitro ADME; conditions: 5 μM Cy5-labeled peptide, 50 nM enzyme, 2 h, Tricine gel, UVP software
Chain of tissue plasminogen activator (P00750 36-562): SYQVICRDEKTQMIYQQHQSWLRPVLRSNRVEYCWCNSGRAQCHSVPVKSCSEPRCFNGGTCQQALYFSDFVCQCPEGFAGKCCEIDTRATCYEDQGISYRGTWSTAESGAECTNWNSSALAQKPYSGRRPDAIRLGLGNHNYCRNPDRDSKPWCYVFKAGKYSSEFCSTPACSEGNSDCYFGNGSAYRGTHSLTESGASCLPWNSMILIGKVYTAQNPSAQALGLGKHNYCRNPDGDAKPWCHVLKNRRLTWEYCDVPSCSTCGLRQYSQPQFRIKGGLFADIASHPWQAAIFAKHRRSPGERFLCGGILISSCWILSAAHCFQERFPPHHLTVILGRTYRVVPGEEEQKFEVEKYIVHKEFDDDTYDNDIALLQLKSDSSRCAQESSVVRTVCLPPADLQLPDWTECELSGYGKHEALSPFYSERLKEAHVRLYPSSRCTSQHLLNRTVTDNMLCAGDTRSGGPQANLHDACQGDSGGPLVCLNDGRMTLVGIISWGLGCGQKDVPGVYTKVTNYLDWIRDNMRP
Method in brief: as §1

factor VIIa = assay: Cleavage by purified factor VIIa; type: in vitro ADME; conditions: human
Method in brief: as §1

factor IXa = factor IXa (Homo sapiens, UniProt P00740); assay: Cleavage by purified factor IXa; type: in vitro ADME; conditions: 5 μM Cy5-labeled peptide, 50 nM enzyme, 2 h, Tricine gel, UVP software
Chain of factor IXa (P00740 227-461 limits assumed): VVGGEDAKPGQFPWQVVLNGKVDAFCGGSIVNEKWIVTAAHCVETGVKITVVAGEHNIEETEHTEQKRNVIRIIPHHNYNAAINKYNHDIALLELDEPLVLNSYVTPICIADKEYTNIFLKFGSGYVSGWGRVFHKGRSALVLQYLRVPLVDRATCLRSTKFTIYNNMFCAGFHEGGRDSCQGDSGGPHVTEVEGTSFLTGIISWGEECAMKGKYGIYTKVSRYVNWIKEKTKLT
Chain of factor IXa (P00740 47-191 partner limits assumed): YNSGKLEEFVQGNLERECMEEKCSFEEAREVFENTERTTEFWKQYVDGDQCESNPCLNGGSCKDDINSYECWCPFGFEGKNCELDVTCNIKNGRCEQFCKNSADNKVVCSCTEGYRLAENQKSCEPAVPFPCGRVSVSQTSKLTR
Method in brief: as §1

factor Xa = factor Xa (Homo sapiens, UniProt P00742); assay: Cleavage by purified factor Xa; type: in vitro ADME; conditions: 5 μM Cy5-labeled peptide, 50 nM enzyme, 2 h, Tricine gel, UVP software
Chain of factor Xa (P00742 235-488 limits assumed): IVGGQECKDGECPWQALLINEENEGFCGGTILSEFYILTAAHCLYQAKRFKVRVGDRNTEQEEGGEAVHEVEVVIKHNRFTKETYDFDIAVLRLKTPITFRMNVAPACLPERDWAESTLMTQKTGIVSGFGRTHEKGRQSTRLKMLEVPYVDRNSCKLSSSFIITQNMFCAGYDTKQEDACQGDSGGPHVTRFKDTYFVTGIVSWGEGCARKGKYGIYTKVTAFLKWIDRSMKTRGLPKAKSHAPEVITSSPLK
Chain of factor Xa (P00742 41-179 partner limits assumed): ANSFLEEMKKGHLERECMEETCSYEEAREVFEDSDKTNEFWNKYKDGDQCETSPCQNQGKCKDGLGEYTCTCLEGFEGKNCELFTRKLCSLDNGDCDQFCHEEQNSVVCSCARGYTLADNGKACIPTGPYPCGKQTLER
Method in brief: as §1

factor XIa = factor XIa (Homo sapiens, UniProt P03951); assay: Cleavage by purified factor XIa; type: in vitro ADME; conditions: 5 μM Cy5-labeled peptide, 50 nM enzyme, 2 h, Tricine gel, UVP software
Chain of factor XIa (P03951 388-625 limits assumed): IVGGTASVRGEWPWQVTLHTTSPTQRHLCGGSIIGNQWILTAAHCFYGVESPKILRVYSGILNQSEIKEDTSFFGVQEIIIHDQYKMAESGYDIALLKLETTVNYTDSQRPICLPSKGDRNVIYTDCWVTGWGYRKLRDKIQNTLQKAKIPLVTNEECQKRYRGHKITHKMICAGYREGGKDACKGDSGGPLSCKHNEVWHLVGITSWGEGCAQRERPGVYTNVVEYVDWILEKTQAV
Chain of factor XIa (P03951 19-387 partner limits assumed): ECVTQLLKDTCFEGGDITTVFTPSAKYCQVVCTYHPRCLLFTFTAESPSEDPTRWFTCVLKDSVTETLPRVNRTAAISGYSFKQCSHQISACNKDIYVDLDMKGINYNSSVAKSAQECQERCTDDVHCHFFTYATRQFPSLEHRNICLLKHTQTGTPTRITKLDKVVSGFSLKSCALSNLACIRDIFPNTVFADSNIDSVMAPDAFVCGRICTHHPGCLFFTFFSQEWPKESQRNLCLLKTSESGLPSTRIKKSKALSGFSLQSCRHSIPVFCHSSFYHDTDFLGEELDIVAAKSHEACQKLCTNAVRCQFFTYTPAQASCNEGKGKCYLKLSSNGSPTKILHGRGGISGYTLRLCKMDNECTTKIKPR
Method in brief: as §1

factor XIIa = factor XIIa (Homo sapiens, UniProt P00748); assay: Cleavage by purified factor XIIa; type: in vitro ADME; conditions: 5 μM Cy5-labeled peptide, 50 nM enzyme, 2 h, Tricine gel, UVP software
Chain of factor XIIa (P00748 373-615 limits assumed): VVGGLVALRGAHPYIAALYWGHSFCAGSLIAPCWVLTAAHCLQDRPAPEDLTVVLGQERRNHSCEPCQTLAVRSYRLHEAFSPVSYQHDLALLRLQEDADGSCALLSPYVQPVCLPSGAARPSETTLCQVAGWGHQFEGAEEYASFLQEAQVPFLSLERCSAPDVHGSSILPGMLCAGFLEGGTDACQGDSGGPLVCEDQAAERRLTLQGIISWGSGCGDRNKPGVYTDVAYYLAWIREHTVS
Method in brief: as §1

cathepsin B = cathepsin B (Homo sapiens, UniProt P07858); assay: Cleavage by purified cathepsin B; type: in vitro ADME; conditions: 5 μM Cy5-labeled peptide, 50 nM enzyme, 2 h, Tricine gel, UVP software
Method in brief: as §1

cathepsin L = cathepsin L (Homo sapiens, UniProt P07711); assay: Cleavage by purified cathepsin L; type: in vitro ADME; conditions: 5 μM Cy5-labeled peptide, 50 nM enzyme, 2 h, Tricine gel, UVP software
Chain of cathepsin L (P07711 114-333): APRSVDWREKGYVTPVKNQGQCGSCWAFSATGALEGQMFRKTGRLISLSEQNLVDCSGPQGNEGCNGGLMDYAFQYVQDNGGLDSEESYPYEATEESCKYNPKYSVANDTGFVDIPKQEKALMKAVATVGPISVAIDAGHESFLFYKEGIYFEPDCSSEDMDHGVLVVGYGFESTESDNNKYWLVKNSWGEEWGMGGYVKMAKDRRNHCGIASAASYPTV
Method in brief: as §1

cathepsin H = assay: Cleavage by purified cathepsin H; type: in vitro ADME; conditions: human
Method in brief: as §1

MMP-8 = MMP-8 (Homo sapiens, UniProt P22894); assay: Cleavage by purified MMP-8; type: in vitro ADME; conditions: purified enzyme; data not shown
MMP-13 = MMP-13 (Homo sapiens, UniProt P45452); assay: Cleavage by purified MMP-13; type: in vitro ADME; conditions: purified enzyme; data not shown
matriptase = matriptase (Homo sapiens, UniProt Q9Y5Y6); assay: Cleavage by purified matriptase; type: in vitro ADME; conditions: purified enzyme; data not shown
Chain of matriptase (Q9Y5Y6 615-855 limits assumed, species assumed): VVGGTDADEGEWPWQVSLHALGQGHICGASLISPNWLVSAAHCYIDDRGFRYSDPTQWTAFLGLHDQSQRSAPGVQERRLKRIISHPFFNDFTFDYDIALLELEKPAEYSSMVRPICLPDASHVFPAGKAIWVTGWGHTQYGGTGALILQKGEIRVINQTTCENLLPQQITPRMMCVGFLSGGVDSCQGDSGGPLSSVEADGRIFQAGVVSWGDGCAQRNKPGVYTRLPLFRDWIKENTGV

legumain = legumain (Homo sapiens, UniProt Q99538); assay: Cleavage by purified legumain; type: in vitro ADME; conditions: purified enzyme; data not shown
Chain of legumain (Q99538 18-323 limits assumed, species assumed): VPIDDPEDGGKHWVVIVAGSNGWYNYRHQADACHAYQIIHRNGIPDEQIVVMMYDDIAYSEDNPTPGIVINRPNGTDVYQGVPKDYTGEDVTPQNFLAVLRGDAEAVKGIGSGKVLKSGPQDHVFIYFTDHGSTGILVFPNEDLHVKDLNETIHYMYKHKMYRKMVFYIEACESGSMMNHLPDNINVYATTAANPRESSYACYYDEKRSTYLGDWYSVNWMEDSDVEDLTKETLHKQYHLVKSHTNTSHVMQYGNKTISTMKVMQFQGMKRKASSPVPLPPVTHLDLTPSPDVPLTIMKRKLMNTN

MMP12 = MMP12 (Homo sapiens, UniProt P39900); assay: Cleavage by purified MMP12; type: in vitro ADME; conditions: purified enzyme; at times only visible upon gel overexposure
pancreatic elastase = pancreatic elastase (Sus scrofa, UniProt P00772); assay: Cleavage by pancreatic elastase; type: in vitro ADME, porcine; conditions: 5 μM Cy5-labeled peptide, pancreatic elastase (ELA-1), gel
Chain of pancreatic elastase (P00772 27-266): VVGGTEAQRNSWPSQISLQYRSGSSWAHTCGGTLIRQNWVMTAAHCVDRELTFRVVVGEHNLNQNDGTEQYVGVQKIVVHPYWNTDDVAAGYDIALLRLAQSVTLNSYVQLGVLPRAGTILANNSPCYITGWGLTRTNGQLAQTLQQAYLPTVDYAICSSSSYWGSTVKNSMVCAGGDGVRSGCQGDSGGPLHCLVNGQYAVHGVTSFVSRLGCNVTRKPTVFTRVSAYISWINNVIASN
Method in brief: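 5 μM Cy5-labeled test peptide was exposed to pancreatic elastase (ELA-1), with or without 60 μM α1-antitrypsin. Neutrophil/leukocyte elastase (two sources) and tumor extract (2.0 to 0.25%) were tested in parallel. Cleavage was read from fluorescent Tricine gel electrophoresis.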

leukocyte elastase = leukocyte elastase (Homo sapiens, UniProt P08246); assay: Cleavage by leukocyte elastase; type: in vitro ADME; conditions: 5 μM Cy5-labeled peptide, leukocyte elastase (ELA-2 from a different source), gel
Method in brief: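 Commercial active-form purified enzyme at 50 nm was incubated with 5 μm Cy5-labeled peptide in the manufacturer's recommended buffer. Samples were mixed with Tricine sample buffer, boiled 1 min, and resolved on 10–20% Tricine acrylamide gels. Gels were imaged quantitatively at excitation 628 ± 20 nm and emission >700 nm, and the percentage of cleaved versus uncleaved peptide was quantified.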

[3] = Tumor standardized uptake value; type: in vivo; conditions: PyMT, mouse, iv, 10 nmol
Tumor uptake = type: in vivo; conditions: nude, mouse, tumor (MDA-MB-435 M4A4 xenograft), iv, 10 nmol
Method in brief: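 After imaging, mice were euthanized with isoflurane. 30 mg of each tissue was homogenized in 100 μl Tris pH 7.6 with 1% SDS, heated to 85 °C for 10 min, microwaved 10 s and spun at 20,500 × g for 15 min, then imaged. Tissue-specific spiked standards calibrated fluorescence. SUV = tissue peptide molality ÷ injected dose (mol/kg body weight). Values are means ± S.D.; two-tailed t tests.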

PyMT mammary tumors = assay: Fluorescence imaging contrast in PyMT tumor-bearing mice; type: in vivo, mouse; conditions: live mice, 100 μl of 100 μM Cy5-labeled ACPP, imaged 6 h post injection
Method in brief: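 PyMT transgenic mice bearing spontaneous mammary tumors were anesthetized with ketamine 80 mg/kg plus midazolam 5 mg/kg (1:1) and weighed. They were injected via the tail vein with Cy5 peptide: free peptide 100 μl of 100 μM (10 nmol) or albumin-reactive peptide 100 μl of 30 μM (3 nmol). Maestro imaging (ex 640 ± 24 nm, em >700 nm) was done at 6 h or 48 h, comparing tumor with adjacent normal tissue.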

[4] = Cleavage of ACPP by PyMT tumor cystic fluid; type: in vitro ADME, mouse; conditions: 5 μM Cy5-labeled peptide, 2% cystic fluid from PyMT tumors, 2 h, 37 °C, gel
Method in brief: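 Cystic fluid was aspirated with a 28-gauge syringe from surgically exposed fluid-filled mammary tumor nodules of PyMT mice. 5 μM Cy5 peptide in PBS with 1 μM ZnCl2 was digested with cystic fluid (2%) at 37 °C. Aliquots were taken from 20 min to 18 h, with 2 h reported. Protease inhibitors (e.g. Ca-DTPA, TPEN, aprotinin, E-64, leupeptin, pepstatin A) were used at manufacturers' recommended concentrations. Read-out was gel fluorescence.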

[5] = Effect of inhibitors on cleavage of RLQLKL ACPP by PyMT tumor cystic fluid; type: biochemical, mouse; conditions: 5 μM Cy5-labeled RLQLKL ACPP, 2% cystic fluid, 2 h; 5 mM Ca-DTPA, 50 μM TPEN, 18 μM SB3CT, 50 nM GM6001, 0.26 μM prinomastat, 150 nM aprotinin, 100 μM leupeptin, 60 μM α1-antitrypsin; gel
Method in brief: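 Cystic fluid was aspirated by syringe from surgically exposed fluid-filled mammary tumor nodules of PyMT mice. The 5 μm Cy5 peptide was incubated at 37 °C for 2 h in PBS with 1 μm ZnCl2. Inhibitors were used at manufacturer-recommended concentrations, including 10 μm E-64, 1 μm pepstatin A, protease inhibitor mixture III (1:1000) and mixture III plus DTPA. Cleavage was read by Tricine gel electrophoresis and Cy5 fluorescence imaging.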

[6] = Effect of inhibitors on cleavage of RLQLKL ACPP by tumor extract; type: biochemical, mouse; conditions: 5 μM Cy5-labeled RLQLKL ACPP, tumor extract 2.0 to 0.25%; 60 μM α1-antitrypsin; gel
Method in brief: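 Fresh tumor tissue was gently homogenized in PBS on ice and spun at 14,000 × g for 1 min; the supernatant served as the extract. The 5 μm Cy5 peptide was digested at 37 °C in PBS containing 1 μm ZnCl2, with or without 60 μm α1-antitrypsin. Aliquots were taken from 20 min to 18 h, with the 2-h point reported. Cleavage was quantified by Tricine gel and fluorescence imaging.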

plasmin = plasmin (Homo sapiens, UniProt P00747); assay: Effect of inhibitor on plasmin cleavage of RLQLKL ACPP; type: biochemical; conditions: 5 μM Cy5-labeled RLQLKL ACPP, gel
Chain of plasmin (P00747 581-810 limits assumed): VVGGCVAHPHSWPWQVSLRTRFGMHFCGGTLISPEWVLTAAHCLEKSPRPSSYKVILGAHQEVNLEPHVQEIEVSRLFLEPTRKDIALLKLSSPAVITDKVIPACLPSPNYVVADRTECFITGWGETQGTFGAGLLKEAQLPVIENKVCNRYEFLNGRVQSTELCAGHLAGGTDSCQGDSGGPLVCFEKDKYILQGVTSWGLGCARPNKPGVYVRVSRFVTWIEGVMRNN
Chain of plasmin (P00747 97-580 partner limits assumed): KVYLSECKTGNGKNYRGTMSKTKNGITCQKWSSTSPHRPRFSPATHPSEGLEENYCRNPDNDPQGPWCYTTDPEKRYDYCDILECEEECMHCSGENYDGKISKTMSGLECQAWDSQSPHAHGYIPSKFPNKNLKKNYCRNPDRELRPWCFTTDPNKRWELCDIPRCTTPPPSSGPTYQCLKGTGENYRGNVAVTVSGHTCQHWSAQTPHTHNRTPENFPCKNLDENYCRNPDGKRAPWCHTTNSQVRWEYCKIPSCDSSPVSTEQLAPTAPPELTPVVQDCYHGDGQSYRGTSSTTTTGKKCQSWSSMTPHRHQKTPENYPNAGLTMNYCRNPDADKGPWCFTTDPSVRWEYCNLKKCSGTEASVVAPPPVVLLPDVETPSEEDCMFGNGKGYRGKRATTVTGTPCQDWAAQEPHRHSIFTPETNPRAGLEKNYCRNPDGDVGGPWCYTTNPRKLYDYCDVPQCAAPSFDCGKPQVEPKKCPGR

## CC[N+]1=C(C=CC=CC=C2N(CCCCCC(=O)NCCN3C(=O)CC(SC[C@@H](NC(=O)[C@@H](CCCNC(=N)N)NC(=O)[C@@H](CCCNC(=N)N)NC(=O)[C@@H](CCCNC(=N)N)NC(=O)[C@@H](CCCNC(=N)N)NC(=O)[C@@H](CCCNC(=N)N)NC(=O)[C@@H](CCCNC(=N)N)NC(=O)[C@@H](CCCNC(=N)N)NC(=O)[C@@H](CCCNC(=N)N)NC(=O)[C@@H](CCCNC(=N)N)NC(=O)[C@H](CC(C)C)NC(=O)[C@H](CCCCN)NC(=O)[C@H](CC(C)C)NC(=O)[C@H](CCC(N)=O)NC(=O)[C@H](CC(C)C)NC(=O)[C@H](CCCNC(=N)N)NC(=O)CCCCCNC(=O)[C@@H](CCC(=O)O)NC(=O)[C@@H](CCC(=O)O)NC(=O)[C@@H](CCC(=O)O)NC(=O)[C@@H](CCC(=O)O)NC(=O)[C@@H](CCC(=O)O)NC(=O)[C@@H](CCC(=O)O)NC(=O)[C@@H](CCC(=O)O)NC(=O)[C@@H](CCC(=O)O)NC(=O)[C@H](N)CCC(=O)O)C(N)=O)C3=O)c3ccc(S(=O)(=O)O)cc3C2(C)C)C(C)(C)c2cc(S(=O)(=O)[O-])ccc21 (stereo partly drawn) [RLQLKL ACPP]
MMP-2
  percentage of cleavage by MMP-2: less than 3%
MMP-9
  percentage of cleavage by MMP-9: less than 3%
MMP-14
  metabolised at 2 h, 5 μM: < 3%
Kallikrein 5
  percentage of cleavage by kallikrein 5: less than 3%
thrombin
  percentage of cleavage by thrombin: less than 3%
[1]; 5 μM Cy5-labeled peptide, 50 nM enzyme, 2 h, Tricine gel, UVP software
  percentage of cleavage by urokinase plasminogen activator: less than 3%
[1]; purified enzyme, data not shown
  cleavage by urokinase (in words): no cleavage
[2]
  percentage of cleavage by tissue plasminogen activator: less than 3%
Factor VIIa
  metabolised at 2 h, 5 μM: < 3%
Factor IXa
  percentage of cleavage by factor IXa: less than 3%
Factor Xa
  percentage of cleavage by factor Xa: less than 3%
Factor XIa
  percentage of cleavage by factor XIa: less than 3%
Factor XIIa
  percentage of cleavage by factor XIIa: less than 3%
Cathepsin B
  percentage of cleavage by cathepsin B: less than 3%
Cathepsin L
  percentage of cleavage by cathepsin L: less than 3%
Cathepsin H
  metabolised at 2 h, 5 μM: < 3%
MMP-8
  cleavage by MMP-8 (in words): no cleavage
MMP-13
  cleavage by MMP-13 (in words): no cleavage
matriptase
  cleavage by matriptase (in words): no cleavage
legumain
  cleavage by legumain (in words): no cleavage
MMP12
  cleavage by MMP12 (in words): minimal cleavage
Pancreatic elastase
  cleavage by pancreatic elastase (in words): effectively cleaved
Leukocyte elastase
  cleavage by leukocyte elastase (in words): effectively cleaved
[3]
  SUV at 6 h: 0.39 ± 0.14 SUV
Tumor uptake
  SUV at 6 h: 0.7 ± 0.27 SUV
PyMT mammary tumors
  skin uptake versus PLGLAG ACPP (in words): significantly less
[4]
  cleavage by cystic fluid (in words): similarly to tumor tissue extracts

B1: serpin F2/α2-antiplasmin: plasmin-specific inhibitor (protein, UniProt P08697 40-491, looked up)
Alpha-2-antiplasmin: NQEQVSPLTLLKLGNQEPGGQTALKSPPGVCSRDPTPEQTHRLARAMMAFTADLFSLVAQTSTCPNLILSPLSVALALSHLALGAQNHTLQRLQQVLHAGSGPCLPHLLSRLCQDLGPGAFRLAARMYLQKGFPIKEDFLEQSEQLFGAKPVSLTGKQEDDLANINQWVKEATEGKIQEFLSGLPEDTVLLLLNAIHFQGFWRNKFDPSLTQRDSFHLDEQFTVPVEMMQARTYPLRWFLLEQPEIQVAHFPFKNNMSFVVLVPTHFEWNVSQVLANLSWDTLHPPLVWERPTKVRLPKLYLKHQMDLVATLSQLGLQELFQAPDLRGISEQSLVVSGVQHQSTLELSEVGVEAAAATSIAMSRMSLSSFSVNRPFLFFIFEDTTGLPLFVGSVRNPNPSAPRELKEQQDSPGNKDFLQSLKGFPRGDKLFGPDLKLVPPMEEDYPQFGSPK
[5]
  inhibition of cystic fluid cleavage of RLQLKL ACPP (in words): did not inhibit
[6]
  inhibition of tumor extract cleavage of RLQLKL ACPP (in words): did not inhibit
plasmin
  inhibition of plasmin cleavage of RLQLKL ACPP (in words): did inhibit
